From ChEMBL document CHEMBL1145082 (J Med Chem, 2003)

Tests used:
[1] = molecular target: Dual specificity mitogen-activated protein kinase kinase 6 (Homo sapiens) (UniProt P52564); assay: Inhibition of human Mitogen activated protein kinase kinase 6 at 10 uM; design: scale not given: the % may be the effect or the level left
Procedure, shortened: (§1)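 Outsourced selectivity panel. Each kinase phosphorylated its own peptide or protein substrate in the presence of 10 µM compound and 10 µM ATP, within the linear time range. Activity given as mean percent of control incubations from duplicate determinations.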

[2] = molecular target: Platelet-derived growth factor receptor beta (Homo sapiens) (UniProt P09619); assay: Inhibition of Platelet-derived growth factor receptor beta at 10 uM; design: scale not given: the % may be the effect or the level left; procedure, shortened: as §1
[3] = molecular target: Dual specificity mitogen-activated protein kinase kinase 4 (Mus musculus) (UniProt P47809); assay: Inhibition of mouse Mitogen activated protein kinase kinase 4 at 10 uM; design: scale not given: the % may be the effect or the level left
Procedure, shortened: (§2)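 Upstate kinase selectivity panel: each kinase phosphorylated its peptide or protein substrate with 10 µM compound present and 10 µM ATP. Reactions were linear with time. Activity is reported as the mean percentage of control incubations, from duplicate determinations.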

[4] = molecular target: CDK6/cyclin D3 (Homo sapiens) (UniProt P30281+Q00534); assay: Inhibition of Cyclin-dependent kinase 6-cyclin D3 at 10 uM; assay type: protein-complex assay; design: scale not given: the % may be the effect or the level left; procedure, shortened: as §1
[5] = molecular target: Protein kinase C theta type (Homo sapiens, UniProt Q04759); assay: Inhibition of Protein kinase C theta
Procedure, shortened: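 Recombinant human PKCθ (5–10 mU) with histone H1 (0.1 mg/mL) and 33P-ATP, total ATP 10 µM, in 8 mM MOPS pH 7.0, 0.2 mM EDTA, 10 mM Mg acetate. Run 40 min at room temperature, stopped with phosphoric acid, then P30 filter counting. IC50 from 6–10 concentrations; ≥3 experiments in duplicate; ± SEM.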

Bos taurus = species: Bos taurus; assay: Inhibition of bovine Protein kinase A at 10 uM; design: scale not given: the % may be the effect or the level left; procedure, shortened: as §1
[6] = molecular target: Platelet-derived growth factor receptor alpha (Homo sapiens) (UniProt P16234); assay: Inhibition of Platelet-derived growth factor receptor alpha at 10 uM; design: scale not given: the % may be the effect or the level left; procedure, shortened: as §1
[7] = molecular target: Mitogen-activated protein kinase 11 (Homo sapiens) (UniProt Q15759); assay: Inhibition of human Stress activated protein kinase 2b at 10 uM; design: scale not given: the % may be the effect or the level left; procedure, shortened: as §2
[8] = molecular target: Fibroblast growth factor receptor 3 (Homo sapiens) (UniProt P22607); assay: Inhibition of Fibroblast growth factor receptor 3 at 10 uM; design: scale not given: the % may be the effect or the level left; procedure, shortened: as §1
[9] = molecular target: Mitogen-activated protein kinase 9 (Homo sapiens) (UniProt P45984); assay: Inhibition of human c-Jun N-terminal kinase 2-alpha 2 at 10 uM; design: scale not given: the % may be the effect or the level left; procedure, shortened: as §2
[10] = molecular target: Inhibitor of nuclear factor kappa-B kinase subunit beta (Homo sapiens) (UniProt O14920); assay: Inhibition of I-kappa-B-kinase beta at 10 uM; design: scale not given: the % may be the effect or the level left; procedure, shortened: as §1
[11] = molecular target: Cyclin-dependent kinase 2 (Homo sapiens, UniProt P24941); assay: Inhibition of Cyclin-dependent kinase 2 (CDK2)
Procedure, shortened: (§3)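 Reaction started with 30–150 ng kinase, run 1 h at 30 °C. Peptides captured on streptavidin plates and counted. IC50 from 6–10 concentrations; ≥3 experiments in duplicate; ± SEM.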

[12] = molecular target: Calcium/calmodulin-dependent protein kinase type IV (Homo sapiens) (UniProt Q16566); assay: Inhibition of Calcium/calmodulin-dependent protein kinase type IV at 10 uM; design: scale not given: the % may be the effect or the level left; procedure, shortened: as §1
[13] = molecular target: 3-phosphoinositide-dependent protein kinase 1 (Homo sapiens) (UniProt O15530); assay: Inhibition of human 3-phosphoinositide-dependent protein kinase 1 at 10 uM; design: scale not given: the % may be the effect or the level left; procedure, shortened: as §1
[14] = molecular target: Tyrosine-protein kinase Lck (Homo sapiens) (UniProt P06239); assay: Inhibition of human p56 Lck tyrosine kinase at 10 uM; design: scale not given: the % may be the effect or the level left; procedure, shortened: as §2
[15] = molecular target: Tyrosine-protein kinase SYK (Homo sapiens) (UniProt P43405); assay: Inhibition of Syk protein tyrosine kinase at 10 uM; design: scale not given: the % may be the effect or the level left; procedure, shortened: as §1
[16] = molecular target: AMP-activated protein kinase, AMPK (Homo sapiens) (UniProt P54646+O43741+P54619+Q9UGJ0+Q9Y478+Q13131+Q9UGI9); assay: Inhibition of rat liver AMP-activated Protein Kinase at 10 uM; design: scale not given: the % may be the effect or the level left; details: target entry is the homologue from another species; procedure, shortened: as §2
[17] = molecular target: Casein kinase II (Homo sapiens) (UniProt P67870+P68400+P19784); assay: Inhibition of human Casein kinase II at 10 uM; assay type: protein-complex assay; design: scale not given: the % may be the effect or the level left; procedure, shortened: as §1
[18] = molecular target: CDK3/cyclin E (Homo sapiens) (UniProt P24864+O96020+Q00526); assay: Inhibition of cyclin-dependent kinase 3-cyclin E at 10 uM; assay type: protein-complex assay; design: scale not given: the % may be the effect or the level left; procedure, shortened: as §1
[19] = Inhibitory activity against Protein kinase A was determined
[20] = molecular target: RAC-alpha serine/threonine-protein kinase (Homo sapiens) (UniProt P31749); assay: Inhibition of human Protein kinase B alpha at 10 uM; design: scale not given: the % may be the effect or the level left; procedure, shortened: as §1
[21] = molecular target: Glycogen synthase kinase-3 beta (Homo sapiens) (UniProt P49841); assay: Inhibition of human glycogen synthase kinase-3beta (GSK3-beta) at 10 uM; design: scale not given: the % may be the effect or the level left; procedure, shortened: as §2
[22] = molecular target: Tyrosine-protein kinase Blk (Homo sapiens) (UniProt P51451); assay: Inhibition of Blk (B lymphocyte kinase) at 10 uM; design: scale not given: the % may be the effect or the level left; procedure, shortened: as §1
[23] = molecular target: Ribosomal protein S6 kinase alpha-5 (Homo sapiens) (UniProt O75582); assay: Inhibition of human MSK-1 kinase at 10 uM; design: scale not given: the % may be the effect or the level left; procedure, shortened: as §1
[24] = molecular target: Cyclin-dependent kinase 1 (Homo sapiens, UniProt P06493); assay: Inhibition of Cyclin-dependent kinase 1; procedure, shortened: as §3
[25] = molecular target: T1, Protein kinase C beta type (Homo sapiens, UniProt P05771); assay: Inhibition of human Protein kinase C beta 2 at 10 uM; design: scale not given: the % may be the effect or the level left; procedure, shortened: as §1
[26] = molecular target: Tyrosine-protein kinase Fyn (Homo sapiens) (UniProt P06241); assay: Inhibition of human Fyn tyrosine kinase at 10 uM; design: scale not given: the % may be the effect or the level left; procedure, shortened: as §1
[27] = molecular target: Protein kinase C gamma type (Homo sapiens, UniProt P05129); assay: Inhibition of Protein kinase C gamma (PKC-gamma)
Procedure, shortened: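 Recombinant human PKCα, PKCγ or PKCβII (5–10 mU) phosphorylating histone H1 (0.1 mg/mL) with 33P-ATP, total ATP 10 µM. Buffer 50 mM Hepes pH 7.4 with Triton X-100, CaCl2, Mg acetate, phosphatidylserine and diacylglycerol. Run 40 min at room temperature, stopped with phosphoric acid, then P30 filter counting. IC50 from 6–10 concentrations; ≥3 experiments in duplicate; ± SEM.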

[28] = molecular target: T1, Protein kinase C beta type; assay: Inhibition of Protein kinase C beta 2
Procedure, shortened: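 Recombinant human PKCα, PKCγ or PKCβII (5–10 mU) phosphorylating histone H1 (0.1 mg/mL) with 33P-ATP, total ATP 10 µM. Buffer 50 mM Hepes pH 7.4 with Triton X-100, CaCl2, Mg acetate, phosphatidylserine and diacylglycerol. Run 40 min at room temperature, stopped with phosphoric acid, then P30 filter counting.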

[29] = molecular target: Tyrosine-protein kinase Lyn (Homo sapiens) (UniProt P07948); assay: Inhibition of Protein tyrosine kinase Lyn at 10 uM; design: scale not given: the % may be the effect or the level left; procedure, shortened: as §1
[30] = molecular target: RAF proto-oncogene serine/threonine-protein kinase (Homo sapiens) (UniProt P04049); assay: Inhibition of human RAF proto-oncogene serine/threonine-protein kinase (c-RAF) at 10 uM; design: scale not given: the % may be the effect or the level left; procedure, shortened: as §1
[31] = molecular target: Inhibitor of nuclear factor kappa-B kinase subunit alpha (Homo sapiens) (UniProt O15111); assay: Inhibition of I kappa-B kinase alpha (IKK) at 10 uM; design: scale not given: the % may be the effect or the level left; procedure, shortened: as §1
[32] = molecular target: Serine/threonine-protein kinase Chk1 (Homo sapiens) (UniProt O14757); assay: Inhibition of human Serine/threonine-protein kinase Chk1 at 10 uM; design: scale not given: the % may be the effect or the level left; procedure, shortened: as §2
[33] = Inhibition of Vascular endothelial growth factor receptor 2; design: species or system Homo sapiens; procedure, shortened: as §3

Sequence of Tyrosine-protein kinase Lck (Homo sapiens) (P06239 2-509 limits assumed): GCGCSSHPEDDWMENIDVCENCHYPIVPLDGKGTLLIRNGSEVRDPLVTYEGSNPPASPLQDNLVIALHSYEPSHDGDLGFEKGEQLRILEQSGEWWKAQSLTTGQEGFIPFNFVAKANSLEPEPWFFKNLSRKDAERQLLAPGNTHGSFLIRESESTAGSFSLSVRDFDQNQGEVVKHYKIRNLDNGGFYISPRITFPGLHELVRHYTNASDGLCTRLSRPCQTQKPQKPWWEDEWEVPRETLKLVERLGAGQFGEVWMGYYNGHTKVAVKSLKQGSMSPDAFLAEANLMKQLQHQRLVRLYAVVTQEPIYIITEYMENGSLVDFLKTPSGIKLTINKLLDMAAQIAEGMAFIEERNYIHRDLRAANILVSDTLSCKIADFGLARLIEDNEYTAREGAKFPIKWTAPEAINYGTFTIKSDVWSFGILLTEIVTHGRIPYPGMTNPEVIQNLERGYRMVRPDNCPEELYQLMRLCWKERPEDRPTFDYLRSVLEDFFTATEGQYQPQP
Sequence of Glycogen synthase kinase-3 beta (Homo sapiens) (P49841 whole entry, looked up): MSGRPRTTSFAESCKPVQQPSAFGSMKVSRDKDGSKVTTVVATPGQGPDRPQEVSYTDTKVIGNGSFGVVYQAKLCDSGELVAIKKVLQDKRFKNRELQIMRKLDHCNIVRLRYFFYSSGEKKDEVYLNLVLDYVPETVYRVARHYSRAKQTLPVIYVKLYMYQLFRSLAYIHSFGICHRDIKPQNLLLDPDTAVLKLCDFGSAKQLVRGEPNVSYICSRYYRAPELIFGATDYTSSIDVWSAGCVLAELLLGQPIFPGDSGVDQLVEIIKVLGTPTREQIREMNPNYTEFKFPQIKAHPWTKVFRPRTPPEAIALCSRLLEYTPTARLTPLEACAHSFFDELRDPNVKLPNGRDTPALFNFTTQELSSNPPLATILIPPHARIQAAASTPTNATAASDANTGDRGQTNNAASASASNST
Sequence of Dual specificity mitogen-activated protein kinase kinase 6 (Homo sapiens) (P52564 whole entry): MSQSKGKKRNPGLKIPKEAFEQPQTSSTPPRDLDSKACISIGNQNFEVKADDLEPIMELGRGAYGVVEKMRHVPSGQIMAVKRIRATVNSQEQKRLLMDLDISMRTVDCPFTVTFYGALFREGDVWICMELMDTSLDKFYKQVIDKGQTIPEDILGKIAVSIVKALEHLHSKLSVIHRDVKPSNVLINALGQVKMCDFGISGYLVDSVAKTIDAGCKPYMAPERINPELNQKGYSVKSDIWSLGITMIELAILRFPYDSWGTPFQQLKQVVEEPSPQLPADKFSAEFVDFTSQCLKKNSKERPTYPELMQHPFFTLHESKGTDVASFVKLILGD
Sequence of Fibroblast growth factor receptor 3 (Homo sapiens) (P22607 23-806 limits assumed): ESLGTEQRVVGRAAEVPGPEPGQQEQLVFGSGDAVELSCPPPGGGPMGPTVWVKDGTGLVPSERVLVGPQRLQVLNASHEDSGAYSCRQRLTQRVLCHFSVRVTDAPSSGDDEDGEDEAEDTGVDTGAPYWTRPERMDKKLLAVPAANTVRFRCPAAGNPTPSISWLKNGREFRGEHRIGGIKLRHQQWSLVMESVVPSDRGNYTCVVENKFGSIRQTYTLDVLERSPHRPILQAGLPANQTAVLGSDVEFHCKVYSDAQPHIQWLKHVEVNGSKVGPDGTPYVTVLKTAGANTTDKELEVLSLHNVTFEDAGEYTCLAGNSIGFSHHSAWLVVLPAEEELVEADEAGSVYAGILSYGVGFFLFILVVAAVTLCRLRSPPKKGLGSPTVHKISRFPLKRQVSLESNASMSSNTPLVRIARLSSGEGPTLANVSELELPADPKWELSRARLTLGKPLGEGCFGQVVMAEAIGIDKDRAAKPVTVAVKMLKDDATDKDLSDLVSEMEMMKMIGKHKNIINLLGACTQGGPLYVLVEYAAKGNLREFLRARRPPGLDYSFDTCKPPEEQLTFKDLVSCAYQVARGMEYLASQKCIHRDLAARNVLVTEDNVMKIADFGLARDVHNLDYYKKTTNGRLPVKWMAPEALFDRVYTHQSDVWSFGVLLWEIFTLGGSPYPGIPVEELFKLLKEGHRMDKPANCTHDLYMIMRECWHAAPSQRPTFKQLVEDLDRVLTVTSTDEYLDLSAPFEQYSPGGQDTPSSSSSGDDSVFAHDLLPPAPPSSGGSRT
Sequence of Protein kinase C theta type (Q04759 whole entry): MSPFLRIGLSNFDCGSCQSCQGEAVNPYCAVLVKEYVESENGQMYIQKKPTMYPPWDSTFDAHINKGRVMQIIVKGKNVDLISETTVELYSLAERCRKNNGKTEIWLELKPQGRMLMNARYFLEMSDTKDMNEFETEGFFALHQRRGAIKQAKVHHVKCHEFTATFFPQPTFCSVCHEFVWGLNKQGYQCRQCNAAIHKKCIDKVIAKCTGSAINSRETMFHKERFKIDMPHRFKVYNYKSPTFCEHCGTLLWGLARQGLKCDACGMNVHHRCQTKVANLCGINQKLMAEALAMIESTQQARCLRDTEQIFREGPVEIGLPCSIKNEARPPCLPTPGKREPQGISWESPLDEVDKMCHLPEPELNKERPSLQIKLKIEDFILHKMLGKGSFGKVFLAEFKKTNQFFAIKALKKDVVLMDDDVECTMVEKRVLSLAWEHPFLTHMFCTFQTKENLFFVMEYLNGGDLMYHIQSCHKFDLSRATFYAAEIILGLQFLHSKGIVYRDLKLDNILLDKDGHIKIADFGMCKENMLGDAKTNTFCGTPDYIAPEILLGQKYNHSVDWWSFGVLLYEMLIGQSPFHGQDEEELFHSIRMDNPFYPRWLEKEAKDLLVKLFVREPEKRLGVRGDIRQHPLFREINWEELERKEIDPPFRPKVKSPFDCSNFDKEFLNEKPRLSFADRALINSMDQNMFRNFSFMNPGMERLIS
Sequence of Tyrosine-protein kinase Lyn (Homo sapiens) (P07948 2-512 limits assumed): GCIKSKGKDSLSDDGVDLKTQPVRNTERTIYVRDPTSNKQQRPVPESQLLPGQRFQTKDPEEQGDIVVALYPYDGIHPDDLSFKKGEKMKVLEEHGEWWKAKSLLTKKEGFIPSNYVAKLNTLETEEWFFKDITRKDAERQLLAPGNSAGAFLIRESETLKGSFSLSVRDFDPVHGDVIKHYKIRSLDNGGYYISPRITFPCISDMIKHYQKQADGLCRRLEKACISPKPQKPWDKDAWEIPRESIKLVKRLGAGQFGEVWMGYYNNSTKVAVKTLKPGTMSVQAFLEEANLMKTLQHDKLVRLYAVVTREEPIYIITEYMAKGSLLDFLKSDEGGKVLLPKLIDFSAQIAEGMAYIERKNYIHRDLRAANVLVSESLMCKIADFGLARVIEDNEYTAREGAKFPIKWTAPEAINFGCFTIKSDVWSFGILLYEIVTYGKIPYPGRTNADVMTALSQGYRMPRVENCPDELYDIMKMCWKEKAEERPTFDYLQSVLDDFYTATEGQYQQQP
Sequence of 3-phosphoinositide-dependent protein kinase 1 (Homo sapiens) (O15530 whole entry): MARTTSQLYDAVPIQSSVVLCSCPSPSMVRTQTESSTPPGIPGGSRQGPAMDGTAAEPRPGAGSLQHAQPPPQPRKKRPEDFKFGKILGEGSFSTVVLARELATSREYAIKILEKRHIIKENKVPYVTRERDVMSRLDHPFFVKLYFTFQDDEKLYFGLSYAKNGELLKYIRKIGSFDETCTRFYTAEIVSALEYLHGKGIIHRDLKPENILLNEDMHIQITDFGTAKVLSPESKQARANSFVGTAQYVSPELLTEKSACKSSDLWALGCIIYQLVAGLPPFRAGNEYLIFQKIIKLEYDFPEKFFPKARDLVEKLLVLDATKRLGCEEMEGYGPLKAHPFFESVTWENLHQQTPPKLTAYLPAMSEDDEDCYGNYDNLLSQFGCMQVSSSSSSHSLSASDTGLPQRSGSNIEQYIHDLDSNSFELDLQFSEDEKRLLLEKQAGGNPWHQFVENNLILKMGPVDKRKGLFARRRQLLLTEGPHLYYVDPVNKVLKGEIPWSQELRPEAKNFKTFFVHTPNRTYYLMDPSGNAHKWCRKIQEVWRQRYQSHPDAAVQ
Sequence of Cyclin-dependent kinase 1 (P06493 whole entry): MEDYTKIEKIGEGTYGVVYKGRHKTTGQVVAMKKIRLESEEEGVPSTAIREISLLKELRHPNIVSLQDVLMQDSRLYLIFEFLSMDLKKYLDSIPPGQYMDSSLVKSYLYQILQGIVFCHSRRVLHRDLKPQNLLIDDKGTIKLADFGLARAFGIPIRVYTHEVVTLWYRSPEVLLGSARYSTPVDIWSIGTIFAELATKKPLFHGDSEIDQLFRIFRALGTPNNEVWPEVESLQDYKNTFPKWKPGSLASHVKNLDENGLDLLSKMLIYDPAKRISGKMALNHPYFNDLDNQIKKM
Sequence of Mitogen-activated protein kinase 9 (Homo sapiens) (P45984 whole entry, looked up): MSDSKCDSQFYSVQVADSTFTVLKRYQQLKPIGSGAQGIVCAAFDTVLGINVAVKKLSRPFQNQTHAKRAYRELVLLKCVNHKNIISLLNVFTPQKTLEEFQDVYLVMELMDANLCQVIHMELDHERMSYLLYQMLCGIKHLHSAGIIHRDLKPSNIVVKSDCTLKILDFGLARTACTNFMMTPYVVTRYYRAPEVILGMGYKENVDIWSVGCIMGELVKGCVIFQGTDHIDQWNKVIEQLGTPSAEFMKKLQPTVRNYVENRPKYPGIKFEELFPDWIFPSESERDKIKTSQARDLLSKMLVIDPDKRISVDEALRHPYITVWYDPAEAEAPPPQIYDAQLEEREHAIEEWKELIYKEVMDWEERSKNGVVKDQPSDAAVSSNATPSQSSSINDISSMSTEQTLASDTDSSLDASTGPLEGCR
Sequence of Mitogen-activated protein kinase 11 (Homo sapiens) (Q15759 whole entry): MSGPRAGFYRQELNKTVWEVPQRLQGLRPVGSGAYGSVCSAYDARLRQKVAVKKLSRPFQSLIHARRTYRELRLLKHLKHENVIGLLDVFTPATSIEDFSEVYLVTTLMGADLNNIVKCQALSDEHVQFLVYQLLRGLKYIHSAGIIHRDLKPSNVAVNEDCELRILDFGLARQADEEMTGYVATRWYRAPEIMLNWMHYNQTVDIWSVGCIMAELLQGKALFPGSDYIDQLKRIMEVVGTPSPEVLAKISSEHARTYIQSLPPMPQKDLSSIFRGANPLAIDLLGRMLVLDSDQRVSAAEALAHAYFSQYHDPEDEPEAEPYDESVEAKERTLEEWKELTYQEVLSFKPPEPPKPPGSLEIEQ

O=C1NC(=O)C2=C1c1cn(c3ncccc13)CCOCCOCCOCCn1cc2c2cccnc21
Activity [1]: 87% | Activity [2]: 84% | Activity [3]: 110% | Activity [4]: 97% | IC50 [5]: > 10 µM | Activity (Bos taurus): 88% | Activity [6]: 130% | Activity [7]: 105% | Activity [8]: 58% | Activity [9]: 76% | Activity [10]: 97% | IC50 [11]: > 10 µM | Activity [12]: 84% | Activity [13]: 90% | Activity [14]: 194% | Activity [15]: 67% | Activity [16]: 88% | Activity [17]: 105% | Activity [18]: 72% | IC50 [19]: > 10 µM | Activity [20]: 97% | Activity [21]: 0% | Activity [22]: 90% | Activity [23]: 61% | IC50 [24]: > 10 µM | Activity [25]: 15% | Activity [26]: 92% | IC50 [27]: > 10 µM | IC50 [28]: 1.16 µM | Activity [29]: 99% | Activity [30]: 91% | Activity [31]: 100% | Activity [32]: 101% | IC50 [33]: > 10 µM

O=C1NC(=O)C2=C1c1cn(c3ncccc13)CCOCCOCCOCCOCCn1cc2c2cccnc21
Activity [1]: 85% | Activity [2]: 86% | Activity [3]: 107% | Activity [4]: 97% | IC50 [5]: > 10 µM | Activity (Bos taurus): 94% | Activity [6]: 112% | Activity [7]: 104% | Activity [8]: 61% | Activity [9]: 97% | Activity [10]: 101% | IC50 [11]: > 10 µM | Activity [12]: 88% | Activity [13]: 94% | Activity [14]: 174% | Activity [15]: 72% | Activity [16]: 99% | Activity [17]: 102% | Activity [18]: 97% | IC50 [19]: > 10 µM | Activity [20]: 102% | Activity [21]: 0% | Activity [22]: 96% | Activity [23]: 89% | IC50 [24]: > 10 µM | Activity [25]: 69% | Activity [26]: 95% | IC50 [27]: > 10 µM | IC50 [28]: > 10 µM | Activity [29]: 92% | Activity [30]: 97% | Activity [31]: 98% | Activity [32]: 102% | IC50 [33]: > 10 µM
